Reference: ChEMBL document CHEMBL3244055, “Synthesis of mono- and bifunctional alpha-methylene lactone systems as potential tumor inhibitors” (1977)
Calls of active or inactive are those of the source. The rule behind the calls is not given here.

How the values were obtained:
[1] = tested on: CCRF-SLT; test: Growth inhibition of human CCRF-SLT cells in presence of cystathionine; type: functional, cell-based
Outline: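 Cystathionase-containing CCRF-SLT cell line, able to grow on cystathionine, cultured with test lactone in medium supplemented with cystathionine and, in parallel, without it; growth inhibition compared between the two media.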

[2] = tested on: CCRF-CEM; test: Growth inhibition of human CCRF-CEM cells after 48 hrs by cell culture assay; type: functional; conditions: read-out: ID50 (the source's name)
Outline: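 CCRF-CEM human lymphoblastic leukemia cells, which lack cystathionase and need exogenous L-cysteine, grown in culture with test lactone; growth inhibition expressed as ID50 (M).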

[3] = tested on: CCRF-CEM; test: Growth inhibition of human CCRF-CEM cells after 48 hrs by cell culture assay in presence of 1 x 10^-4 M L-cysteine; type: functional; conditions: read-out: ID50 (the source's name)

Row | Compound | growth inhibition (GI) [1] | IC50 [2] | IC50 [3]
1 | C=C1C(=O)OC(C)(C)C1C (stereo not drawn) | Active | 21 µM | –
2 | C=C1C(=O)OC[C@H]2[C@H]3CC[C@@H](C3)[C@@H]12 | – | 7 µM | –
3 | C=C1C(=O)OC[C@@]2(CC)CC[C@H]3C(=C)C(=O)O[C@@H]3[C@@H]12 | – | – | 0.034 µM
4 | C=C[C@]12CC[C@H]3C(=C)C(=O)O[C@@H]3[C@H]1C(=C)C(=O)OC2 | – | – | 0.034 µM
5 | C=C(C(=O)OC)[C@H]1CCC[C@H]2C(=C)C(=O)O[C@H]12 (relative stereo) | – | 2.1 µM | –
6 | C=C1C(=O)O[C@H]2CCC[C@@H]1C2 (relative stereo) | Active | 16 µM | –
7 | C=C1C(=O)O[C@@H]2CCC[C@@H](O)[C@H]12 (relative stereo) | Active | 15 µM | –
8 | C=C1C(=O)O[C@@H]2CC[C@@H](O)[C@H]12 (relative stereo) | – | 2.7 µM | –
9 | C=C[C@]12CCCC[C@H]1C(=C)C(=O)OC2 (relative stereo) | – | 0.68 µM | –
10 | C=C[C@@]12COC(=O)C(=C)[C@@H]1[C@H]1OC(=O)C(=C)[C@@H]1[C@@H](O)C2 [VERNOLEPIN] | – | – | 0.43 µM
